ChEMBL document CHEMBL1147113, “Miltefosine (hexadecylphosphocholine) inhibits cytochrome c oxidase in Leishmania donovani promastigotes” (Antimicrob Agents Chemother, 2007)
Activity calls are given as the source filed them. The rule behind the calls is not given here.

Experiments:
Leishmania donovani [1] = test: Inhibition of TMPD-ascorbate-dependent oxygen consumption in digitonin-permeabilized Leishmania donovani MHOM/SD/00/1S-2D promastigotes at 25 uM after 14 hrs; type: functional, organism-based
Leishmania donovani [2] = test: Effect on oxygen consumption rate in digitonin-permeabilized Leishmania donovani MHOM/SD/00/1S-2D promastigotes assessed as decrease in state 3 respiration at 25 uM after 14 hrs; type: functional; parameters: scale not given: the % may be the effect or the level left
Leishmania donovani [3] = test: Effect on plasma membrane integrity in Leishmania donovani MHOM/SD/00/1S-2D promastigotes assessed as SYTOX green fluorescence at 40 uM after 14 hrs; type: functional
Outline: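 Cells at 2 × 10⁶/ml in RPMI-10% HIFCS given increasing drug concentrations, 14 h at 25°C. Washed twice in Hanks-glucose and stained with 1 μM SYTOX green for 5 min in the dark. Fluorescence read at ex 485/em 520 nm and expressed as % of maximal signal after 0.1% Triton X-100.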

Leishmania donovani [4] = test: Effect on apoptosis induction in Leishmania donovani MHOM/SD/00/1S-2D promastigotes assessed as accumulation in sub-G1 phase at 20 uM after 24 hrs by propidium iodide staining
Leishmania donovani [5] = test: Effect on mitochondrial function in Leishmania donovani MHOM/SD/00/1S-2D promastigotes assessed as decrease in oxygen consumption at 40 uM after 14 hrs relative to control; type: functional; parameters: scale not given: the % may be the effect or the level left
Outline: (§1)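 Promastigotes incubated 14 h at 25°C with drug in RPMI-10% HIFCS at 2 × 10⁶ cells/ml. They were then washed and resuspended in respiration buffer at 10⁸ cells/ml with 5 mM succinate and 1 mg/ml BSA. Clark-electrode O₂ uptake at 25°C, given as nmol O₂/min/10⁸ cells and as % of untreated.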

Leishmania donovani [6] = test: Decrease in intracellular ATP level in Leishmania donovani 3-Luc promastigotes assessed as decrease in luminescence relative to control; type: functional, organism-based
Leishmania donovani [7] = test: Effect on mitochondrial function in Leishmania donovani MHOM/SD/00/1S-2D promastigotes assessed as decrease in oxygen consumption at 10 uM after 14 hrs relative to control; type: functional; parameters: scale not given: the % may be the effect or the level left; outline: as §1
Leishmania donovani [8] = test: Inhibition of Leishmania donovani cytochrome c oxidase
Leishmania donovani [9] = test: Effect on mitochondrial function in Leishmania donovani MHOM/SD/00/1S-2D promastigotes assessed as decrease in oxygen consumption at 20 uM after 14 hrs relative to control; type: functional; parameters: scale not given: the % may be the effect or the level left; outline: as §1
Leishmania donovani [10] = test: Growth inhibition of Leishmania donovani MHOM/SD/00/1S-2D promastigotes at 40 uM assessed as inhibition of MTT reduction after 14 hrs; type: functional, organism-based
Outline: (§2)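 Late-exponential promastigotes at 2 × 10⁶ cells/ml in RPMI-10% HIFCS with drug, 14 h at 25°C. Washed at 4°C in Hanks-10 mM glucose, then given 0.5 mg/ml MTT for 2 h. Formazan dissolved in 10% SDS and read at 595 nm. Triplicates, at least two experiments; EC50 by Litchfield-Wilcoxon.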

Leishmania donovani [11] = test: Inhibition of Leishmania donovani cytochrome c reductase at 40 uM
Outline: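 Same L. donovani mitochondrial fraction (200 μg/ml protein, 0.02% TX-100, 75 mM sodium phosphate pH 7.4), with CcO first blocked by 10 mM KCN and oxidized cytochrome c as acceptor. Reaction started with 5 mM succinate; A550 change monitored. Controls lacked succinate or contained 2 μM antimycin A. HePC tested at 40 μM.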

Leishmania donovani [12] = test: Effect on mitochondrial membrane potential in Leishmania donovani MHOM/SD/00/1S-2D promastigotes by measuring the decrease in rhodamine 123 accumulation after 14 hrs; type: functional, organism-based
Outline: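 After 14 h of drug exposure at 25°C, parasites washed twice at 4°C in Hanks-glucose and loaded with rhodamine 123 (0.3 μg/ml, 5 min, 37°C). Washed again, resuspended at 2 × 10⁶ cells/ml and read by flow cytometry (ex 488/em 525 nm; 20,000 events). Geometric mean fluorescence recorded; 10 mM KCN-poisoned cells served as depolarized control.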

Leishmania donovani [13] = test: Growth inhibition of Leishmania donovani MHOM/SD/00/1S-2D promastigotes assessed as inhibition of MTT reduction after 14 hrs; type: functional, organism-based; outline: as §2

CCCCCCCCCCCCCCCCOP(=O)([O-])OCC[N+](C)(C)C [MILTEFOSINE]
Activity (Leishmania donovani [1]): Active
Activity (Leishmania donovani [2]): 40%
Activity (Leishmania donovani [3]): 10%
Activity (Leishmania donovani [4]): 38%
Activity (Leishmania donovani [5]): 44.4%
Activity (Leishmania donovani [6]): Active
Activity (Leishmania donovani [7]): 95.4%
Activity (Leishmania donovani [8]): Dose-dependent effect
Activity (Leishmania donovani [9]): 75%
Activity (Leishmania donovani [10]): Active
inhibition (Leishmania donovani [11]): 5%
Activity (Leishmania donovani [12]): Dose-dependent effect
EC50 (Leishmania donovani [13]): 10.2 µM
